Data as given in ChEMBL document CHEMBL2417510, “Stereoselective pharmacodynamic and pharmacokinetic analysis of sec-Butylpropylacetamide (SPD), a new CNS-active derivative of valproic acid with unique activity against status epilepticus” (J Med Chem, 2013).
Values after ≈ are worked out from the molar mass of the structure shown.

Experiments:
[1] = test system: Rattus norvegicus; assay: Anticonvulsant activity in ip dosed albino Sprague-Dawley rat assessed as protection against pilocarpine-induced behavioral seizures administered 30 mins post seizure measured after 0.25 to 0.5 hrs; assay type: functional
How it was run: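 Status epilepticus was induced in rats with lithium–pilocarpine. Compound was given ip 30 min after the first observed stage 3 or greater motor seizure. The read-out was prevention of further convulsive seizures across various doses in groups of 4–8 rats.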

[2] = test system: Mus musculus; assay: Teratogenicity in SWV/Fnn mouse assessed as normal fetuses at 283 mg/kg, ip on day 8.5 of gestation (reference value: 100 %); assay type: toxicity, organism-based; parameters: dose 283 mg/kg, route intraperitoneal; details: in vivo
[3] = test system: Rattus norvegicus; assay: Anticonvulsant activity in po dosed albino Sprague-Dawley rat assessed as protection against maximal electroshock-induced seizures after 0.5 to 1 hr; assay type: functional
How it was run: (§1)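 Each test was run at the previously determined time to peak effect: 0.25–0.5 h after ip dosing, or 0.5–1 h after oral dosing. Groups of 4–8 animals received various doses until at least two points fell between 0% and 100% protection or minimal toxicity.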

[4] = test system: Mus musculus; assay: Teratogenicity in SWV/Fnn mouse assessed as normal fetuses at 141 mg/kg, ip on day 8.5 of gestation (reference value: 100 %); assay type: toxicity, organism-based; parameters: dose 141 mg/kg, route intraperitoneal; details: in vivo
[5] = Neurotoxicity in po dosed albino Sprague-Dawley rat assessed as minimal motor impairment after 0.5 to 1 hr; assay type: toxicity, organism-based; details: in vivo; how it was run: as §1
[6] = Tmax in rat at 60 mg/kg, ip; assay type: ADME, organism-based; parameters: dose 60 mg/kg, route intraperitoneal; details: in vivo
How it was run: (§2)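 Naive rats got a single ip dose of 60 mg/kg, formulated in multisol (propylene glycol:alcohol:water for injection, 5:1:4). Plasma concentration–time profiles were followed, and PK parameters (t1/2, CL/F, Vz/F, AUC, Cmax, tmax, MRT) were derived from them.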

[7] = test system: Hippocampus; assay: Protection against kainic acid-induced spontaneous electrographic seizures in combined medial entorhinal cortex hippocampal brain slices of albino Sprague-Dawley rat assessed as burst rate at 100 uM after 1 week relative to control; assay type: functional
How it was run: (§3)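 Rat brain slices showing spontaneous bursting were exposed to 100 μM compound. Burst rate and burst duration were expressed as % of control ± SEM.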

[8] = Mean residence time in rat at 60 mg/kg, ip; assay type: ADME, organism-based; parameters: dose 60 mg/kg, route intraperitoneal; details: in vivo; how it was run: as §2
[9] = test system: Mus musculus; assay: Anticonvulsant activity in ip dosed albino CF1 mouse assessed as protection against 44 mA-current- for 3 secs induced seizures after 0.25 to 0.5 hrs by 6Hz psychomotor seizure test; assay type: functional; how it was run: as §1
[10] = Terminal half life in rat at 60 mg/kg, ip; assay type: ADME, organism-based; parameters: dose 60 mg/kg, route intraperitoneal; details: in vivo, read-out: beta t1/2 (converted); how it was run: as §2
[11] = test system: Mus musculus; assay: Anticonvulsant activity in ip dosed albino CF1 mouse assessed as protection against 32 mA-current- for 3 secs induced seizures after 0.25 to 0.5 hrs by 6Hz psychomotor seizure test; assay type: functional; how it was run: as §1
[12] = test system: Mus musculus; assay: Anticonvulsant activity in ip dosed albino CF1 mouse assessed as protection against maximal electroshock-induced seizures after 0.25 to 0.5 hrs; assay type: functional; how it was run: as §1
[13] = test system: Mus musculus; assay: Anticonvulsant activity in ip dosed albino CF1 mouse assessed as protection against subcutaneous metrazol-induced seizures after 0.25 to 0.5 hrs; assay type: functional; details: albino CF1, 0.5 h; how it was run: as §1
[14] = test system: Rattus norvegicus; assay: Anticonvulsant activity in ip dosed albino Sprague-Dawley rat assessed as protection against subcutaneous metrazol-induced seizures after 0.25 to 0.5 hrs; assay type: functional; how it was run: as §1
[15] = Neurotoxicity in ip dosed albino CF1 mouse assessed as minimal motor impairment after 0.25 to 0.5 hrs; assay type: toxicity, organism-based; details: in vivo; how it was run: as §1
[16] = Apparent clearance in rat at 60 mg/kg, ip; assay type: ADME, organism-based; parameters: dose 60 mg/kg, route intraperitoneal; details: in vivo; how it was run: as §2
[17] = test system: Mus musculus; assay: Teratogenicity in SWV/Fnn mouse assessed as live fetuses at 141 mg/kg, ip on day 8.5 of gestation (reference value: 93.7 %); assay type: toxicity, organism-based; parameters: dose 141 mg/kg, route intraperitoneal; details: in vivo
[18] = test system: Mus musculus; assay: Teratogenicity in SWV/Fnn mouse assessed as resorption at 283 mg/kg, ip on day 8.5 of gestation (reference value: 6.3 %); assay type: toxicity, organism-based; parameters: dose 283 mg/kg, route intraperitoneal; details: in vivo
[19] = test system: Mus musculus; assay: Teratogenicity in SWV/Fnn mouse assessed as live fetuses at 283 mg/kg, ip on day 8.5 of gestation (reference value: 93.7 %); assay type: toxicity, organism-based; parameters: dose 283 mg/kg, route intraperitoneal; details: in vivo
[20] = Neurotoxicity in ip dosed albino Sprague-Dawley rat assessed as minimal motor impairment after 0.25 to 0.5 hrs; assay type: toxicity, organism-based; details: in vivo; how it was run: as §1
[21] = Apparent volume of distribution […] in rat at 60 mg/kg, ip; assay type: ADME, organism-based; parameters: dose 60 mg/kg, route intraperitoneal; details: in vivo, read-out: Vz/F; how it was run: as §2
[22] = test system: Mus musculus; assay: Teratogenicity in SWV/Fnn mouse assessed as resorption at 141 mg/kg, ip on day 8.5 of gestation (reference value: 6.3 %); assay type: toxicity, organism-based; parameters: dose 141 mg/kg, route intraperitoneal; details: in vivo
[23] = test system: Mus musculus; assay: Teratogenicity in SWV/Fnn mouse assessed as fetuses with neural tube defects at 283 mg/kg, ip on day 8.5 of gestation relative to vehicle-treated control; assay type: toxicity, organism-based; parameters: dose 283 mg/kg, route intraperitoneal; details: in vivo
[24] = test system: Mus musculus; assay: Teratogenicity in SWV/Fnn mouse assessed as fetuses with neural tube defects at 141 mg/kg, ip on day 8.5 of gestation relative to vehicle-treated control; assay type: toxicity, organism-based; parameters: dose 141 mg/kg, route intraperitoneal; details: in vivo
[25] = Cmax in rat at 60 mg/kg, ip; assay type: ADME, organism-based; parameters: dose 60 mg/kg, route intraperitoneal; details: in vivo; how it was run: as §2
[26] = test system: Hippocampus; assay: Protection against kainic acid-induced spontaneous electrographic seizures in combined medial entorhinal cortex hippocampal brain slices of albino Sprague-Dawley rat assessed as burst duration at 100 uM after 1 week relative to control; assay type: functional; how it was run: as §3
[27] = AUC in rat at 60 mg/kg, ip; assay type: ADME, organism-based; parameters: dose 60 mg/kg, route intraperitoneal; details: plasma; how it was run: as §2
[28] = Solubility of the compound in water; assay type: physicochemical
[29] = Solubility of the compound in 5:1:4 solution of propylene glycol, alcohol and water; assay type: physicochemical
[30] = test system: Mus musculus; assay: Teratogenicity in SWV/Fnn mouse assessed as live fetuses at 181 mg/kg, ip on day 8.5 of gestation (reference value: 93.7 %); assay type: toxicity, organism-based; parameters: dose 181 mg/kg, route intraperitoneal; details: in vivo
[31] = test system: Mus musculus; assay: Teratogenicity in SWV/Fnn mouse assessed as fetuses with neural tube defects at 181 mg/kg, ip on day 8.5 of gestation relative to vehicle-treated control; assay type: toxicity, organism-based; parameters: dose 181 mg/kg, route intraperitoneal; details: in vivo
[32] = test system: Mus musculus; assay: Teratogenicity in SWV/Fnn mouse assessed as normal fetuses at 181 mg/kg, ip on day 8.5 of gestation (reference value: 100 %); assay type: toxicity, organism-based; parameters: dose 181 mg/kg, route intraperitoneal; details: in vivo
[33] = test system: Mus musculus; assay: Teratogenicity in SWV/Fnn mouse assessed as normal fetuses at 301 mg/kg, ip on day 8.5 of gestation (reference value: 100 %); assay type: toxicity, organism-based; parameters: dose 301 mg/kg, route intraperitoneal; details: in vivo
[34] = test system: Mus musculus; assay: Teratogenicity in SWV/Fnn mouse assessed as resorption at 181 mg/kg, ip on day 8.5 of gestation (reference value: 6.3 %); assay type: toxicity, organism-based; parameters: dose 181 mg/kg, route intraperitoneal; details: in vivo
[35] = test system: Mus musculus; assay: Teratogenicity in SWV/Fnn mouse assessed as resorption at 301 mg/kg, ip on day 8.5 of gestation (reference value: 6.3 %); assay type: toxicity, organism-based; parameters: dose 301 mg/kg, route intraperitoneal; details: in vivo

| SMILES | ED50 [1] [mg/kg] | Activity [2] [%] | ED50 [3] [mg/kg] | Activity [4] [%] | TD50 [5] [mg/kg] | Tmax [6] [h] | Activity [7] [%] | MRT [8] [h] | ED50 [9] [mg/kg] | half-life [10] [h] | ED50 [11] [mg/kg] | TD50 [15] [mg/kg] | CL/F [16] [L/h/kg] | Activity [17] [%] | Activity [18] [%] | Activity [19] [%] | Vd/F [21] [L/kg] | Activity [22] [%] | Activity [23] [%] | Activity [24] [%] | further results |
| --- | --- | --- | --- | --- | --- | --- | --- | --- | --- | --- | --- | --- | --- | --- | --- | --- | --- | --- | --- | --- | --- |
| CCC[C@H](C(N)=O)[C@@H](C)CC | 94 | 100 | 48 | 100 | 124 | 0.5 | 109 | 1.8 | 59 | 1.5 | 27 | 126 | 1.8 | 94.2 | 7.5 | 92.5 | 3.9 | 5.8 | 0 | 0 | ED50 [12]: 75 mg/kg; ED50 [13]: 69 mg/kg; ED50 [14]: 14 mg/kg; TD50 [20]: 34 mg/kg; Cmax [25]: 21.7 µg/mL; Activity [26]: 45%; AUC [27]: 32.9 µg·h/mL |
| CCCC(C(N)=O)C(C)CC (racemic) | 84 | 87 | 29 | 93 | 131 | 0.75 | 76 | 1.8 | 45 | 1.1 | 27 | 88 | 1.8 | 92.5 | 13.4 | 86.6 | 3 | 7.5 | 0 | 0 | ED50 [12]: 71 mg/kg; ED50 [13]: 62 mg/kg; ED50 [14]: 21 mg/kg; solubility [28]: 1.5 mg/mL (≈ 9.54 mM); solubility [29]: 27 mg/mL (≈ 172 mM); TD50 [20]: 49 mg/kg; Cmax [25]: 14.1 µg/mL; Activity [26]: 145%; AUC [27]: 31.3 µg·h/mL |
| CCC[C@@H](C(N)=O)[C@H](C)CC [(2R,3R)-SEC-BUTYLPROPYLACETAMIDE] | 98 | 94.6 | 79 | 100 | 102 | 0.5 | 77 | 1.5 | 52 | 1.1 | 38 | 94 | 2.2 | 92.5 | 22.9 | 77.1 | 3.6 | 7.5 | 5.4 | 0 | ED50 [12]: 70 mg/kg; ED50 [13]: 53 mg/kg; ED50 [14]: 15 mg/kg; TD50 [20]: 34 mg/kg; Cmax [25]: 18 µg/mL; Activity [26]: 94%; AUC [27]: 26.4 µg·h/mL |
| CCC[C@@H](C(N)=O)[C@@H](C)CC [(2R,3S)-SEC-BUTYLPROPYLACETAMIDE] | 135 | 100 | 72 | 100 | 79 | 1 | 97 | 2.2 | 51 | 1.3 | 29 | 67 | 3.9 | 91.6 | 6.5 | 93.5 | 7.2 | 8.4 | 0 | 0 | ED50 [12]: 95 mg/kg; ED50 [13]: 93 mg/kg; ED50 [14]: 15 mg/kg; TD50 [20]: 41 mg/kg; Cmax [25]: 5.3 µg/mL; Activity [26]: 78%; AUC [27]: 15.2 µg·h/mL |
| CCC[C@H](C(N)=O)[C@H](C)CC [(2S,3R)-SEC-BUTYLPROPYLACETAMIDE] | > 130 | 100 | 106 | 100 | 105 | 0.5 | 91 | 1.5 | < 100 | 0.95 | 27 | > 75 | 4.6 | 92.6 | 9.4 | 90.6 | 6.3 | 7.4 | 0 | 0 | Cmax [25]: 8 µg/mL; Activity [26]: 90%; AUC [27]: 12.6 µg·h/mL |
| CCCC(CCC)C(=O)[O-].[Na+] [VALPROATE SODIUM] | – | – | – | – | – | – | – | – | – | – | – | – | – | – | – | – | – | – | – | – | Activity [30]: 92.3%; Activity [31]: 0%; Activity [32]: 100%; Activity [33]: 99%; Activity [34]: 7.7%; Activity [35]: 13.6% |
